In ChEMBL document CHEMBL2424587, “Antiproliferative activity of abietane diterpenoids against human tumor cells” (J Nat Prod, 2013):
The source made the active and inactive calls. The calls are words filed in the database; no cut-off is given here.

Columns and labels:
HL-60 [1] = assay: Induction of apoptosis in human HL60 cells assessed as PARP cleavage at 3 uM after 24 hrs by immunoblotting analysis; format: functional, cell-based
Method in brief: (§1)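 HL-60 cells treated 24 h with 3 μM; immunoblots of lysates probed with antibodies that recognize both pro-caspases and cleaved caspases, and for PARP.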

HL-60 [2] = assay: Induction of apoptosis in human HL60 cells assessed as release of cytochrome c to cytosolic fraction by Western blotting analysis; format: functional, cell-based
HL-60 [3] = assay: Induction of apoptosis in human HL60 cells assessed as nuclear chromatin fragmentation after 6 hrs by Hoechst 33258 staining-based fluorescence microscopy; format: functional, cell-based
HL-60 [4] = assay: Induction of apoptosis in human HL60 cells assessed as procaspase-3 cleavage at 3 uM after 24 hrs by immunoblotting analysis; format: functional, cell-based; method in brief: as §1
MCF7 = assay: Cytotoxicity against human MCF7 cells after 72 hrs by MTT assay; format: functional, cell-based; conditions: MCF7, 72 h
Method in brief: (§2)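 MTT assay: 1 × 10^4 exponentially growing cells per well incubated 72 h over a range of compound concentrations; MTT 0.5 mg/mL for 4 h at 37 °C, then 10% SDS in 0.05 M HCl overnight at room temperature in the dark; absorbance at 570 nm. Leukemia and SK-MEL-1 lines grown in RPMI 1640, MCF-7 in DMEM, both with 10% heat-inactivated FBS. IC50 given as mean ± SEM of 3–5 independent experiments, each in triplicate.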

HL-60 [5] = assay: Cytotoxicity against human HL60 cells overexpressing Bcl-XL protein after 72 hrs by MTT assay; format: functional, cell-based; conditions: HL-60, 72 h
HL-60 [6] = assay: Induction of apoptosis in human HL60 cells assessed as nuclear chromatin condensation after 6 hrs by Hoechst 33258 staining-based fluorescence microscopy; format: functional, cell-based
HL-60 [7] = assay: Cell cycle arrest in human HL60 cells assessed as accumulation at S phase at 3 uM after 24 hrs by […]propidium iodide staining-based flow cytometry (reference value: 32%); format: functional
HL-60 [8] = assay: Induction of apoptosis in human HL60 cells assessed as hypodiploid cells at 3 uM by flow cytometry; format: functional, cell-based; conditions: TDE = time-dependent effect
HL-60 [9] = assay: Induction of apoptosis in human HL60 cells using DEVD-pNA as substrate assessed as caspase-3/7 activation at 3 uM after 24 hrs relative to control; format: functional
Method in brief: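 HL-60 cells treated with 3 μM diterpene for 24 h. Lysates were assayed for cleavage of chromogenic tetrapeptide substrates DEVD-pNA (caspase-3/7), IETD-pNA (caspase-8) and LEHD-pNA (caspase-9). Activity is expressed as n-fold over untreated control. Mean ± SE of three independent experiments, each in triplicate.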

HL-60 [10] = assay: Cell cycle arrest in human HL60 cells assessed as accumulation at Sub-G1 phase at 3 uM after 24 hrs by […]propidium iodide staining-based flow cytometry (reference value: 4%); format: functional
HL-60 [11] = assay: Induction of apoptosis in human HL60 cells assessed as procaspase-8 cleavage at 3 uM after 24 hrs by immunoblotting analysis; format: functional, cell-based; method in brief: as §1
HL-60 [12] = assay: Induction of apoptosis in human HL60 cells assessed as procaspase-4 cleavage at 3 uM after 24 hrs by immunoblotting analysis; format: functional, cell-based; method in brief: as §1
HL-60 [13] = assay: Cytotoxicity against human HL60 cells after 72 hrs by MTT assay; format: functional, cell-based; conditions: HL-60, 72 h; method in brief: as §2
HL-60 [14] = assay: Induction of apoptosis in human HL60 cells after 24 hrs by flow cytometry in presence of caspase-9 inhibitor Z-LEHD-FMK; format: functional, cell-based
Method in brief: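 HL-60 cells pretreated 1 h with caspase inhibitor, then given diterpene for 24 h; hypodiploid cells counted by flow cytometry; mean ± SE of three independent experiments in triplicate.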

HL-60 [15] = assay: Induction of apoptosis in human HL60 cells assessed as release of Smac/DIABLO to cytosolic fraction by Western blotting analysis; format: functional, cell-based
SK-MEL-1 = assay: Cytotoxicity against human SK-MEL-1 cells after 72 hrs by MTT assay; format: functional, cell-based; conditions: SK-MEL-1, 72 h; method in brief: as §2
MOLT-3 = assay: Cytotoxicity against human MOLT3 cells after 72 hrs by MTT assay; format: functional, cell-based; conditions: MOLT-3, 72 h; method in brief: as §2
U-937 [16] = assay: Cytotoxicity against human U937 cells after 72 hrs by MTT assay; format: functional, cell-based; conditions: U-937, 72 h; method in brief: as §2
HL-60 [17] = assay: Induction of apoptosis in human HL60 cells assessed as reduction in mitochondrial membrane potential at 3 uM after 24 hrs by JC-1 staining-based flow cytometry in presence of bongkrekic acid; format: functional, cell-based
Method in brief: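 HL-60 cells exposed to 3 μM diterpene for 24 h alongside permeability transition pore inhibitors cyclosporin A (25 μM, 24 h) or bongkrekic acid (25−50 μM, 24 h). Apoptosis was scored by flow cytometry. Mitochondrial membrane potential was read by JC-1 fluorescence on flow cytometry.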

HL-60 [18] = assay: Induction of apoptosis in human HL60 cells assessed as procaspase-6 cleavage at 3 uM after 24 hrs by immunoblotting analysis; format: functional, cell-based; method in brief: as §1
PBMC = assay: Cytotoxicity against human PBMC cells up to 3 uM after 24 hrs by MTT assay; format: cell-based
Method in brief: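 PBMC from heparinized blood of healthy volunteers, isolated on Ficoll-Paque, cultured in parallel with HL-60 cells for 24 h at the stated concentrations; viability measured by MTT; Student's t-test versus untreated control.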

U-937 [19] = assay: Cytotoxicity against human U937 cells overexpressing Bcl-2 protein after 72 hrs by MTT assay; format: functional, cell-based; conditions: U-937, 72 h
HL-60 [20] = assay: Induction of apoptosis in human HL60 cells assessed as externalization of phosphotidylserine at 3 uM after 24 hrs by AnnexinV-FITC/propidium iodide staining-based flow cytometry; format: functional, cell-based
Method in brief: (§3)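 HL-60 cells given 3 μM for 24 h, stained with annexin V-FITC and propidium iodide, and analysed by flow cytometry; annexin+/PI− cells scored as early apoptotic and double-positive cells as late; three separate experiments.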

HL-60 [21] = assay: Induction of apoptosis in human HL60 cells assessed as hypodiploid cells at 3 uM after 24 hrs by flow cytometry (reference value: 4.4 +/- 0.8%); format: functional
HL-60 [22] = assay: Induction of apoptosis in human HL60 cells assessed as late apoptotic cells at 3 uM after 24 hrs by AnnexinV-FITC/propidium iodide staining-based flow cytometry (reference value: 3.1%); format: functional; method in brief: as §3
HL-60 [23] = assay: Induction of apoptosis in human HL60 cells assessed as DNA fragmentation at 3 uM after 24 hrs by […]; format: functional, cell-based
HL-60 [24] = assay: Induction of apoptosis in human HL60 cells assessed as release of AIF to cytosolic fraction by Western blotting analysis; format: functional, cell-based
HL-60 [25] = assay: Cytotoxicity against human HL60 cells overexpressing neomycin-resistant gene after 72 hrs by MTT assay; format: functional, cell-based
HL-60 [26] = assay: Induction of apoptosis in human HL60 cells assessed as early apoptotic cells at 3 uM after 24 hrs by AnnexinV-FITC/propidium iodide staining-based flow cytometry (reference value: 1.6%); format: functional; method in brief: as §3
HL-60 [27] = assay: Induction of apoptosis in human HL60 cells at 3 uM after 24 hrs by flow cytometry in presence of Z-VAD-FMK; format: functional, cell-based
Method in brief: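 HL-60 cells pretreated with pancaspase inhibitor Z-VAD-FMK (100 μM), then given diterpene (3 μM) for 24 h. Hypodiploid (sub-G1) apoptotic cells were counted by flow cytometry. Mean ± SE of three independent experiments, each in triplicate.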

## COc1ccc(C(=O)OC2=C(C(C)C)C(=O)C3=C(C2=O)[C@@]2(C)CCCC(C)(C)[C@@H]2[C@H](O)[C@H]3OC(C)=O)cc1
HL-60 [1]
  Activity: Active
HL-60 [2]
  Activity: Active
HL-60 [3]
  Activity: Active
HL-60 [4]
  Activity: Active
MCF7
  IC50: 3100 nM
HL-60 [5]
  IC50: 2900 nM
HL-60 [6]
  Activity: Active
HL-60 [7]
  Activity: 21%
HL-60 [8]
  Activity: tde
HL-60 [9]
  fold change (FC): 2
HL-60 [10]
  Activity: 28%
HL-60 [11]
  Activity: Active
HL-60 [12]
  Activity: Active
HL-60 [13]
  IC50: 2700 nM
HL-60 [14]
  Activity: Active
HL-60 [15]
  Activity: Active
SK-MEL-1
  IC50: 7200 nM
MOLT-3
  IC50: 1500 nM
U-937 [16]
  IC50: 1400 nM
HL-60 [17]
  Activity: Active
HL-60 [18]
  Activity: inactive
PBMC
  Activity: Non-toxic
U-937 [19]
  IC50: 2100 nM
HL-60 [20]
  Activity: Active
HL-60 [21]
  Activity: 34.5%
HL-60 [22]
  Activity: 30.2%
HL-60 [23]
  Activity: Active
HL-60 [24]
  Activity: Active
HL-60 [25]
  Activity: Active
HL-60 [26]
  Activity: 30.2%
HL-60 [27]
  Activity: Active

## CC(=O)O[C@H]1C2=C(C(=O)C(OC(=O)c3ccccc3)=C(C(C)C)C2=O)[C@@]2(C)CCCC(C)(C)[C@@H]2[C@@H]1OC(=O)c1ccccc1
HL-60 [1]
  Activity: Active
HL-60 [2]
  Activity: Active
HL-60 [3]
  Activity: Active
HL-60 [4]
  Activity: Active
MCF7
  IC50: 25500 nM
HL-60 [5]
  IC50: 1100 nM
HL-60 [6]
  Activity: Active
HL-60 [7]
  Activity: 16%
HL-60 [8]
  Activity: tde
HL-60 [9]
  fold change (FC): 2
HL-60 [10]
  Activity: 40%
HL-60 [11]
  Activity: Active
HL-60 [12]
  Activity: Active
HL-60 [13]
  IC50: 3600 nM
HL-60 [14]
  Activity: Active
HL-60 [15]
  Activity: Active
SK-MEL-1
  IC50: 3100 nM
MOLT-3
  IC50: 6900 nM
U-937 [16]
  IC50: 1800 nM
HL-60 [17]
  Activity: Active
HL-60 [18]
  Activity: Active
PBMC
  Activity: Non-toxic
U-937 [19]
  IC50: 600 nM
HL-60 [20]
  Activity: Active
HL-60 [21]
  Activity: 48%
HL-60 [22]
  Activity: 20.7%
HL-60 [23]
  Activity: Active
HL-60 [24]
  Activity: Active
HL-60 [25]
  Activity: Active
HL-60 [26]
  Activity: 20.7%
HL-60 [27]
  Activity: Active

## CC(=O)O[C@H]1C2=C(C(=O)C(OC(=O)c3ccc(Cl)cc3)=C(C(C)C)C2=O)[C@@]2(C)CCCC(C)(C)[C@@H]2[C@@H]1O
HL-60 [1]
  Activity: Active
HL-60 [2]
  Activity: Active
HL-60 [3]
  Activity: Active
HL-60 [4]
  Activity: Active
MCF7
  IC50: 2900 nM
HL-60 [5]
  IC50: 2200 nM
HL-60 [6]
  Activity: Active
HL-60 [7]
  Activity: 23%
HL-60 [8]
  Activity: tde
HL-60 [9]
  fold change (FC): 2
HL-60 [10]
  Activity: 32%
HL-60 [11]
  Activity: Active
HL-60 [12]
  Activity: Active
HL-60 [13]
  IC50: 2400 nM
HL-60 [14]
  Activity: Active
HL-60 [15]
  Activity: Active
SK-MEL-1
  IC50: 4000 nM
MOLT-3
  IC50: 1400 nM
U-937 [16]
  IC50: 1100 nM
HL-60 [17]
  Activity: Active
HL-60 [18]
  Activity: inactive
PBMC
  Activity: Non-toxic
U-937 [19]
  IC50: 1100 nM
HL-60 [20]
  Activity: Active
HL-60 [21]
  Activity: 40.4%
HL-60 [22]
  Activity: 28.8%
HL-60 [23]
  Activity: Active
HL-60 [24]
  Activity: Active
HL-60 [25]
  Activity: Active
HL-60 [26]
  Activity: 28.8%
HL-60 [27]
  Activity: Active
